Test results published in ChEMBL document CHEMBL1153214, “Synthesis and PGE(2) production inhibition of 1H-furan-2,5-dione and 1H-pyrrole-2,5-dione derivatives” (Bioorg Med Chem Lett, 2010).

How the values were obtained:
RAW264.7 [1] = assay: Antiinflammatory activity in mouse RAW264.7 cells assessed as inhibition of LPS-induced PGE2 production by EIA; assay type: functional, cell-based
Method in brief: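 RAW 264.7 macrophages seeded at 10⁵ cells/well in 96-well plates. Cells pretreated with test samples at increasing concentrations or NS398 as positive control, then stimulated with LPS 1 µg/ml for the indicated time. PGE₂ in the medium quantified by EIA. IC50 derived; experiments run at least three times.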

RAW264.7 [2] = assay: Cytotoxicity against LPS-stimulated mouse RAW264.7 cells assessed as cell viability after 24 hrs by MTT assay; assay type: cell-based; details: RAW264.7, 24 h
Method in brief: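 RAW 264.7 cells plated at 10⁵ cells/well in 96-well plates, treated with various concentrations of compounds in the presence of LPS. Viability read by colorimetric MTT assay 24 h after treatment.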

[3] = molecular target: T1, Prostaglandin G/H synthase 2 (Homo sapiens, UniProt P35354); assay: Inhibition of COX2 assessed as PGF2alpha level by EIA
T1 sequence (P35354 whole entry): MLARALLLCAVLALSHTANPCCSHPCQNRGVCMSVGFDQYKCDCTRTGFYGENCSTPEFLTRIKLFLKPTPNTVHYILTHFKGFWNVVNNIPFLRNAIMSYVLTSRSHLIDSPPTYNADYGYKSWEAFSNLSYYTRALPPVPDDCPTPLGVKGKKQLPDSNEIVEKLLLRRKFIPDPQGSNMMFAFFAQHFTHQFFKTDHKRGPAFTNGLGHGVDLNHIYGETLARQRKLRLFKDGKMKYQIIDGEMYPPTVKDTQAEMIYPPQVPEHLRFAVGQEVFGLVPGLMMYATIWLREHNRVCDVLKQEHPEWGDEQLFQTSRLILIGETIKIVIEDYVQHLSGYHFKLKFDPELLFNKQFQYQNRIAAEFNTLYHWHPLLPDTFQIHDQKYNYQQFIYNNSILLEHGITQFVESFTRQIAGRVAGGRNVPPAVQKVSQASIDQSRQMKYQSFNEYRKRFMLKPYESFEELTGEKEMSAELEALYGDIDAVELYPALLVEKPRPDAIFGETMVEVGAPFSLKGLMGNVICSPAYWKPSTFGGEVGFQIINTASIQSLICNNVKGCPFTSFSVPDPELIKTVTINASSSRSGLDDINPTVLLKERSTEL

[4] = Mus musculus, RAW264.7, read-out: IC50

SMILES	IC50 (RAW264.7 [1]; [4])	IC50 [3]	IC50 (RAW264.7 [1]; raw264.7)	IC50 (RAW264.7 [2])
O=C1NC(=O)C(c2ccccc2)=C1c1ccccc1	27.9 µM	–	–	270 µM
CSc1ccc(C2=C(c3ccc(OC(C)=O)cc3)C(=O)OC2=O)cc1	30.5 µM	–	–	334 µM
CC(=O)Oc1ccc(C2=C(c3ccc([S+](C)[O-])cc3)C(=O)OC2=O)cc1 (configuration not stated)	68.8 µM	–	–	262 µM
COc1cc(C2=C(c3ccccc3)C(=O)OC2=O)cc(OC)c1OC	37.1 µM	–	–	313 µM
CS(=O)(=O)c1ccc(C2=C(c3ccccc3)C(=O)OC2=O)cc1	15.4 µM	–	–	266 µM
CSc1ccc(C2=C(c3ccc(O)cc3)C(=O)NC2=O)cc1	0.84 µM	21 µM	–	125 µM
CS(=O)(=O)c1ccc(C2=C(c3ccc(O)cc3)C(=O)NC2=O)cc1	–	–	Not Active	171 µM
O=C1NC(=O)C(c2cccc(O)c2)=C1c1ccccc1	13.8 µM	–	–	158 µM
O=C1NC(=O)C(c2ccc(O)c(O)c2)=C1c1ccccc1	2.69 µM	16 µM	–	207 µM
COc1cccc(C2=C(c3ccccc3)C(=O)NC2=O)c1	9.95 µM	–	–	260 µM
C[S+]([O-])c1ccc(C2=C(c3ccccc3)C(=O)NC2=O)cc1 (configuration not stated)	21.5 µM	–	–	303 µM
COc1ccc(C2=C(c3ccc(S(C)(=O)=O)cc3)C(=O)OC2=O)cc1	–	–	Not Active	271 µM
CSc1ccc(C2=C(c3ccc(NC(C)=O)cc3)C(=O)OC2=O)cc1	5.71 µM	20.1 µM	–	250 µM
CSc1ccc(C2=C(c3ccc(N(C(C)=O)C(C)=O)cc3)C(=O)OC2=O)cc1	78.5 µM	–	–	277 µM
C[S+]([O-])c1ccc(C2=C(c3ccc(F)cc3)C(=O)NC2=O)cc1 (configuration not stated)	45.2 µM	–	–	242 µM
O=C1OC(=O)C(c2ccc3c(c2)OCO3)=C1c1ccccc1	7.13 µM	18.5 µM	–	329 µM
CSc1ccc(C2=C(c3ccccc3)C(=O)NC2=O)cc1	4.73 µM	16.3 µM	–	152 µM
CS(=O)(=O)c1ccc(C2=C(c3ccccc3)C(=O)NC2=O)cc1	2.71 µM	17.5 µM	–	269 µM
COc1ccc(C2=C(c3ccccc3)C(=O)OC2=O)cc1OC	71.3 µM	–	–	257 µM
CS(=O)(=O)Nc1ccc([N+](=O)[O-])cc1OC1CCCCC1 [NS-398]	4.8 µM	–	–	–

More lines, main results first:

IC50 (RAW264.7 [1]; [4])	IC50 [3]	IC50 (RAW264.7 [1]; raw264.7)	SMILES	IC50 (RAW264.7 [2])
132 µM	–	–	COc1ccc(C2=C(c3ccccc3)C(=O)NC2=O)cc1OC	305 µM
25.1 µM	–	–	COc1cc(C2=C(c3ccccc3)C(=O)NC2=O)cc(OC)c1OC	151 µM
4.41 µM	16.6 µM	–	CC(=O)Oc1ccc(C2=C(c3ccc(S(C)(=O)=O)cc3)C(=O)OC2=O)cc1	262 µM
23.8 µM	–	–	COc1ccc(C2=C(c3ccc([S+](C)[O-])cc3)C(=O)OC2=O)cc1 (configuration not stated)	284 µM
7.96 µM	–	–	O=C1NC(=O)C(c2ccc3c(c2)OCO3)=C1c1ccccc1	195 µM
–	15.6 µM	–	NS(=O)(=O)c1ccc(C2=C(c3ccccc3)C(=O)NC2=O)cc1	158 µM
10.8 µM	–	–	CS(=O)(=O)c1ccc(C2=C(c3ccc(F)cc3)C(=O)NC2=O)cc1	261 µM
98.1 µM	–	–	C[S+]([O-])c1ccc(C2=C(c3ccc(O)cc3)C(=O)NC2=O)cc1 (configuration not stated)	213 µM
12.6 µM	–	–	COc1ccc(C2=C(c3ccc(SC)cc3)C(=O)OC2=O)cc1	266 µM
3.58 µM	18.5 µM	–	CSc1ccc(C2=C(c3ccccc3)C(=O)OC2=O)cc1	195 µM
8.19 µM	17.5 µM	–	O=C1NC(=O)C(c2cc(O)c(O)c(O)c2)=C1c1ccccc1	261 µM
25.5 µM	–	–	CSc1ccc(C2=C(c3ccc(F)cc3)C(=O)NC2=O)cc1	121 µM
